Results: ChEMBL document CHEMBL3351961, “In vitro antitumor activity evaluation of some 1,2,4-triazine derivatives bearing piperazine amide moiety against breast cancer cells” (Bioorg Med Chem, 2014)
Calls of active or inactive are those of the source. The rule behind the calls is not given here.

Experiments:
MCF7 [1] = assay: Cytotoxicity against human MCF7 cells after 24 hrs by MTT assay; assay type: functional, cell-based; conditions: MCF7, 24 h, in the assay text read “XTT assay” for “MTT assay”
Method in brief: (§1)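 Cells grown in RPMI with fetal calf serum, penicillin/streptomycin, 37 °C, 5% CO2. Seeded 2 × 10^4 cells/well, then 24 h. Medium replaced with compound at 3.9–500 µg/ml (DMSO stocks diluted in medium, final DMSO under 0.1%). XTT read-out of mitochondrial activity: 3 h at 37 °C, OD 480 nm (reference 680 nm). IC50 by non-linear regression; duplicate experiments; cisplatin positive control.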

[2] = Cytotoxicity against mouse NIH/3T3 cells after 24 hrs by MTT assay; assay type: cell-based; conditions: NIH3T3, 24 h, in the assay text read “XTT assay” for “MTT assay”; method in brief: as §1
MCF7 [3] = assay: Induction of apoptosis in human MCF7 cells assessed as late apoptotic cells level at cytotoxic IC50 level after 24 hrs by Annexin V/PI dual staining based flow cytometry (reference value: 1.52 %); assay type: functional
MCF7 [4] = assay: Induction of apoptosis in human MCF7 cells assessed as early apoptotic cells level at cytotoxic IC50 level after 24 hrs by Annexin V/PI dual staining based flow cytometry (reference value: 0.46%); assay type: functional
MCF7 [5] = assay: Induction of apoptosis in human MCF7 cells assessed as viable cells level at cytotoxic IC50 level after 24 hrs by Annexin V/PI dual staining based flow cytometry (reference value: 94.36 %); assay type: functional
MCF7 [6] = assay: Induction of apoptosis in human MCF7 cells assessed as necrotic cells level at cytotoxic IC50 level after 24 hrs by Annexin V/PI dual staining based flow cytometry (reference value: 3.66 %); assay type: functional
MCF7 [7] = assay: Inhibition of DNA synthesis in human MCF7 cells at cytotoxic IC50 level after 24 hrs by 5-bromo-20-deoxy-uridine incorporation method; assay type: functional
Method in brief: (§2)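 BrdU ELISA on MCF-7 seeded at 2 × 10^4 cells/well. Compounds given at IC50/2, IC50 and 2 × IC50 (from the XTT assay) for 24 h or 48 h. BrdU added for 2 h at 37 °C, then anti-BrdU-POD for 90 min, three PBS washes and colorimetric substrate. Untreated control absorbance set as 0% inhibition. Means of two independent experiments ± SD of four wells; cisplatin positive control.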

MCF7 [8] = assay: Inhibition of DNA synthesis in human MCF7 cells at 2 times cytotoxic IC50 level after 48 hrs by 5-bromo-20-deoxy-uridine incorporation method; assay type: functional; method in brief: as §2
MCF7 [9] = assay: Inhibition of DNA synthesis in human MCF7 cells at cytotoxic IC50 level after 48 hrs by 5-bromo-20-deoxy-uridine incorporation method; assay type: functional; method in brief: as §2
MCF7 [10] = assay: Inhibition of DNA synthesis in human MCF7 cells at 0.5 times cytotoxic IC50 level after 24 hrs by 5-bromo-20-deoxy-uridine incorporation method; assay type: functional; method in brief: as §2
MCF7 [11] = assay: Inhibition of DNA synthesis in human MCF7 cells at 2 times cytotoxic IC50 level after 24 hrs by 5-bromo-20-deoxy-uridine incorporation method; assay type: functional; method in brief: as §2
MCF7 [12] = assay: Inhibition of DNA synthesis in human MCF7 cells at 0.5 times cytotoxic IC50 level after 48 hrs by 5-bromo-20-deoxy-uridine incorporation method; assay type: functional; method in brief: as §2
MCF7 [13] = assay: Inhibition of DNA synthesis in human MCF7 cells at 44.18 ug/ml after 48 hrs by 5-bromo-20-deoxy-uridine incorporation method; assay type: functional; conditions: MCF7, 48 h
Method in brief: (§3)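 MCF-7 seeded at 2 × 10^4 cells/well and exposed to compound for 48 h at the stated concentration. BrdU added for 2 h at 37 °C, then anti-BrdU-POD for 90 min, PBS washes and colorimetric substrate. Inhibition taken relative to untreated control absorbance (set as 0%). Means of two independent experiments ± SD of four wells.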

MCF7 [14] = assay: Inhibition of DNA synthesis in human MCF7 cells at 22.09 ug/ml after 48 hrs by 5-bromo-20-deoxy-uridine incorporation method; assay type: functional; conditions: MCF7, 48 h; method in brief: as §3
MCF7 [15] = assay: Inhibition of DNA synthesis in human MCF7 cells at 30.63 ug/ml after 48 hrs by 5-bromo-20-deoxy-uridine incorporation method; assay type: functional; conditions: MCF7, 48 h; method in brief: as §3
MCF7 [16] = assay: Inhibition of DNA synthesis in human MCF7 cells at 15.32 ug/ml after 48 hrs by 5-bromo-20-deoxy-uridine incorporation method; assay type: functional; conditions: MCF7, 48 h; method in brief: as §3
MCF7 [17] = assay: Inhibition of DNA synthesis in human MCF7 cells at 61.26 ug/ml after 48 hrs by 5-bromo-20-deoxy-uridine incorporation method; assay type: functional; conditions: MCF7, 48 h; method in brief: as §3

| Compound | IC50 (MCF7 [1]) [µM] | IC50 [2] [µM] | further results |
| --- | --- | --- | --- |
| O=C(CN1CCN(c2ccc([N+](=O)[O-])cc2)CC1)N1CCN(c2nnc(-c3ccc(Cl)cc3)c(-c3ccc(Cl)cc3)n2)CC1 | > 790 | > 790 |  |
| COc1ccc(-c2nnc(N3CCN(C(=O)CN4CCN(c5cccc(OC)c5)CC4)CC3)nc2-c2ccc(OC)cc2)cc1 | > 821 | > 821 |  |
| COc1cccc(N2CCN(CC(=O)N3CCN(c4nnc(-c5ccc(Cl)cc5)c(-c5ccc(Cl)cc5)n4)CC3)CC2)c1 | 149 | 202 | Activity (MCF7 [3]): 3.3%; Activity (MCF7 [4]): 0.9%; Activity (MCF7 [5]): 71.3%; Activity (MCF7 [6]): 24.5% |
| O=C(CN1CCN(c2ccccc2)CC1)N1CCN(c2nnc(-c3ccc(Cl)cc3)c(-c3ccc(Cl)cc3)n2)CC1 | > 850 | > 850 |  |
| COc1ccc(N2CCN(CC(=O)N3CCN(c4nnc(-c5ccc(Cl)cc5)c(-c5ccc(Cl)cc5)n4)CC3)CC2)cc1 | > 809 | > 809 |  |
| COc1ccccc1N1CCN(CC(=O)N2CCN(c3nnc(-c4ccccc4)c(-c4ccccc4)n3)CC2)CC1 | 167 | 444 | inhibition (INH) (MCF7 [7]): 76.35%; inhibition (MCF7 [8]): Active; inhibition (MCF7 [9]): Active; inhibition (INH) (MCF7 [10]): 22.44%; inhibition (INH) (MCF7 [11]): 81.61%; Activity (MCF7 [3]): 0.4%; Activity (MCF7 [4]): 0%; inhibition (MCF7 [12]): Active; Activity (MCF7 [5]): 82.5%; Activity (MCF7 [6]): 17.1% |
| O=C(CN1CCN(c2ccc(Cl)cc2)CC1)N1CCN(c2nnc(-c3ccccc3)c(-c3ccccc3)n2)CC1 | 56.3 | 113 | inhibition (INH) (MCF7 [8]): 62.34%; inhibition (INH) (MCF7 [9]): 52.05%; Activity (MCF7 [3]): 10.3%; Activity (MCF7 [4]): 2.1%; inhibition (INH) (MCF7 [12]): 24.98%; Activity (MCF7 [5]): 76.4%; Activity (MCF7 [6]): 11.2% |
| Cc1ccc(-c2nnc(N3CCN(C(=O)CN4CCN(c5ccccc5)CC4)CC3)nc2-c2ccc(C)cc2)cc1 | 914 | > 914 |  |
| COc1cccc(N2CCN(CC(=O)N3CCN(c4nnc(-c5ccccc5)c(-c5ccccc5)n4)CC3)CC2)c1 | > 911 | 361 |  |
| O=C(CN1CCN(c2ccccc2)CC1)N1CCN(c2nnc(-c3ccccc3)c(-c3ccccc3)n2)CC1 | > 963 | > 963 |  |
| Cc1ccc(-c2nnc(N3CCN(C(=O)CN4CCN(c5ccc(Cl)cc5)CC4)CC3)nc2-c2ccc(C)cc2)cc1 | 660 | 567 |  |
| O=C(CN1CCN(c2ccccc2Cl)CC1)N1CCN(c2nnc(-c3ccc(Cl)cc3)c(-c3ccc(Cl)cc3)n2)CC1 | 396 | > 803 |  |
| O=C(CN1CCN(c2cccc(Cl)c2)CC1)N1CCN(c2nnc(-c3ccccc3)c(-c3ccccc3)n2)CC1 | 56.3 | 178 | inhibition (INH) (MCF7 [7]): 31.36%; inhibition (INH) (MCF7 [8]): 70.18%; inhibition (INH) (MCF7 [9]): 61.16%; inhibition (INH) (MCF7 [10]): 26.06%; inhibition (INH) (MCF7 [11]): 41.48%; Activity (MCF7 [3]): 9.4%; Activity (MCF7 [4]): 2.2%; inhibition (INH) (MCF7 [12]): 56.59%; Activity (MCF7 [5]): 76.9%; Activity (MCF7 [6]): 11.5% |
| COc1ccc(-c2nnc(N3CCN(C(=O)CN4CCN(c5ccccc5)CC4)CC3)nc2-c2ccc(OC)cc2)cc1 | > 864 | > 864 |  |
| O=C(CN1CCN(c2ccccc2Cl)CC1)N1CCN(c2nnc(-c3ccccc3)c(-c3ccccc3)n2)CC1 | 263 | 350 |  |
| COc1cccc(N2CCN(CC(=O)N3CCN(c4nnc(-c5ccc(C)cc5)c(-c5ccc(C)cc5)n4)CC3)CC2)c1 | 867 | > 866 |  |

| Compound | IC50 (MCF7 [1]) [µM] | IC50 [2] [µM] | further results |
| --- | --- | --- | --- |
| COc1ccccc1N1CCN(CC(=O)N2CCN(c3nnc(-c4ccc(Cl)cc4)c(-c4ccc(Cl)cc4)n3)CC2)CC1 | 330 | 404 |  |
| O=C(CN1CCN(c2cccc(Cl)c2)CC1)N1CCN(c2nnc(-c3ccc(Cl)cc3)c(-c3ccc(Cl)cc3)n2)CC1 | > 803 | > 803 |  |
| Cc1ccc(-c2nnc(N3CCN(C(=O)CN4CCN(c5cccc(Cl)c5)CC4)CC3)nc2-c2ccc(C)cc2)cc1 | 797 | 859 |  |
| COc1ccccc1N1CCN(CC(=O)N2CCN(c3nnc(-c4ccc(C)cc4)c(-c4ccc(C)cc4)n3)CC2)CC1 | 59.4 | 133 | inhibition at 44.18 µg/mL (MCF7 [13]): 78.7%; Activity (MCF7 [3]): 5.8%; Activity (MCF7 [4]): 2.6%; Activity (MCF7 [5]): 63.4%; Activity (MCF7 [6]): 28.2%; inhibition at 22.09 µg/mL (MCF7 [14]): 78.5% |
| COc1ccc(-c2nnc(N3CCN(C(=O)CN4CCN(c5ccc(Cl)cc5)CC4)CC3)nc2-c2ccc(OC)cc2)cc1 | 607 | > 814 |  |
| COc1ccc(-c2nnc(N3CCN(C(=O)CN4CCN(c5ccccc5Cl)CC4)CC3)nc2-c2ccc(OC)cc2)cc1 | > 814 | > 814 |  |
| Cc1ccc(-c2nnc(N3CCN(C(=O)CN4CCN(c5ccccc5Cl)CC4)CC3)nc2-c2ccc(C)cc2)cc1 | 859 | > 859 |  |
| COc1ccc(-c2nnc(N3CCN(C(=O)CN4CCN(c5ccc(OC)cc5)CC4)CC3)nc2-c2ccc(OC)cc2)cc1 | > 821 | > 821 |  |
| COc1ccc(-c2nnc(N3CCN(C(=O)CN4CCN(c5ccc([N+](=O)[O-])cc5)CC4)CC3)nc2-c2ccc(OC)cc2)cc1 | > 801 | > 801 |  |
| O=C(CN1CCN(c2ccc([N+](=O)[O-])cc2)CC1)N1CCN(c2nnc(-c3ccccc3)c(-c3ccccc3)n2)CC1 | > 886 | > 886 |  |
| O=C(CN1CCN(c2ccc(Cl)cc2)CC1)N1CCN(c2nnc(-c3ccc(Cl)cc3)c(-c3ccc(Cl)cc3)n2)CC1 | > 803 | > 803 |  |
| Cc1ccc(-c2nnc(N3CCN(C(=O)CN4CCN(c5ccc([N+](=O)[O-])cc5)CC4)CC3)nc2-c2ccc(C)cc2)cc1 | 845 | > 845 |  |
| COc1ccc(N2CCN(CC(=O)N3CCN(c4nnc(-c5ccccc5)c(-c5ccccc5)n4)CC3)CC2)cc1 | > 911 | > 911 |  |
| COc1ccc(-c2nnc(N3CCN(C(=O)CN4CCN(c5ccccc5OC)CC4)CC3)nc2-c2ccc(OC)cc2)cc1 | > 821 | > 821 |  |
| COc1ccc(N2CCN(CC(=O)N3CCN(c4nnc(-c5ccc(C)cc5)c(-c5ccc(C)cc5)n4)CC3)CC2)cc1 | 53 | 116 | inhibition (INH) (MCF7 [7]): 77.82%; inhibition at 30.63 µg/mL (MCF7 [15]): 86%; inhibition at 15.32 µg/mL (MCF7 [16]): 76.7%; inhibition (INH) (MCF7 [10]): 56.94%; inhibition (INH) (MCF7 [11]): 88.52%; Activity (MCF7 [3]): 6.2%; inhibition at 61.26 µg/mL (MCF7 [17]): 88.9%; Activity (MCF7 [4]): 0.6%; Activity (MCF7 [5]): 66.5%; Activity (MCF7 [6]): 26.7% |
| COc1ccc(-c2nnc(N3CCN(C(=O)CN4CCN(c5cccc(Cl)c5)CC4)CC3)nc2-c2ccc(OC)cc2)cc1 | > 814 | > 814 |  |
